According to ChEMBL document CHEMBL1150432 (J Med Chem, 2008):
Calls of active or inactive are those of the source. No cut-off for these calls is given here.

Legend:
[1] = biological target: 5-hydroxytryptamine receptor 1B (Homo sapiens, UniProt P28222); assay: Displacement of [3H]5-hydroxytryptamine from human cloned 5HT1B receptor expressed in CHOK1 cells by liquid scintillation counting; assay type: cell-based, CHO-K1
[2] = biological target: 5-hydroxytryptamine receptor 1D (Homo sapiens, UniProt P28221); assay: Displacement of [3H]5-hydroxytryptamine from human cloned 5HT1D receptor expressed in CHOK1 cells by liquid scintillation counting; assay type: cell-based, CHO-K1
Method in brief: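 Membranes from CHO-K1 cells expressing cloned human 5-HT1D were purchased. Stopped by filtration over GF/B filters and counted by liquid scintillation. Ki derived from IC50 by Cheng-Prusoff. Each value is the mean of more than two runs done in duplicate or triplicate.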

[3] = Displacement of [3H]5-hydroxytryptamine from rhesus monkey cloned 5HT1F receptor expressed in African green monkey COS7 cells by liquid scintillation counting; assay type: cell-based, Macaca mulatta; details: cos-7
Method in brief: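 Rhesus monkey 5-HT1F cloned by PCR into pcDNA3.1 and transiently transfected into COS-7 cells. Membranes prepared by homogenization in 50 mM Tris-HCl, 5 mM EDTA, pH 7.4. Filtered over GF/B and counted by liquid scintillation. Ki calculated via Cheng-Prusoff. Mean of more than two runs in duplicate or triplicate.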

[4] = biological target: T1, 5-hydroxytryptamine receptor 1A (Homo sapiens, UniProt P08908); assay: Binding affinity to 5HT1A receptor
T1 sequence (P08908 whole entry): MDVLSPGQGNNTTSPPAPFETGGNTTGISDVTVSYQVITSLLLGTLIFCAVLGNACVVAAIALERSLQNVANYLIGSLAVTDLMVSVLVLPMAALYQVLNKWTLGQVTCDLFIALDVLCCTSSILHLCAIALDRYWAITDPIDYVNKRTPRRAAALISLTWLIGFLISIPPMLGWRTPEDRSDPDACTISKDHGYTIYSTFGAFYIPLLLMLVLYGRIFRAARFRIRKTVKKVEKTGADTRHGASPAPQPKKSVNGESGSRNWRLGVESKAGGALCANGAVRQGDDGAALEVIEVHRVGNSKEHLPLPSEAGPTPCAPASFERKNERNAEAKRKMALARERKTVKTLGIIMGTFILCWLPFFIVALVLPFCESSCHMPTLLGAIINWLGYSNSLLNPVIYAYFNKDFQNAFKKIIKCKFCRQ

[5] = Displacement of [3H]5-hydroxytryptamine from human cloned 5HT1D receptor expressed in CHOK1 cells by liquid scintillation counting; details: cho-k1
[6] = biological target: T2, Muscarinic acetylcholine receptor M2 (Homo sapiens, UniProt P08172); assay: Binding affinity to human muscarinic M2 receptor
T2 sequence (P08172 whole entry): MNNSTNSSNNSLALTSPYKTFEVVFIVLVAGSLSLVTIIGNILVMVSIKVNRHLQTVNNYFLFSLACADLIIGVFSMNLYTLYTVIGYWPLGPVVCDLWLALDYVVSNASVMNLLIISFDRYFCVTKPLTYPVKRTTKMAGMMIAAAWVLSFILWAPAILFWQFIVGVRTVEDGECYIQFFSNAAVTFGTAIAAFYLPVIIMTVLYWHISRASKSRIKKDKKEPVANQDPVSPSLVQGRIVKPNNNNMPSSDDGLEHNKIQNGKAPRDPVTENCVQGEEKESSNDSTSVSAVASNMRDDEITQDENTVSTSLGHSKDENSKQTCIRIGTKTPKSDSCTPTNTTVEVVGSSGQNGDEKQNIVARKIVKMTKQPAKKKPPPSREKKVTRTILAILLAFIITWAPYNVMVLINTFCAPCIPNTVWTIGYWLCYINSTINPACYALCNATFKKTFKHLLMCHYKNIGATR

[7] = biological target: 5-hydroxytryptamine receptor 1B (Oryctolagus cuniculus) (UniProt P49144); assay: Agonist activity at rabbit 5HT1B receptor assessed as induction of saphenous vein contraction at 30 uM after 5 mins; assay type: functional, tissue-based
[8] = biological target: Beta-2 adrenergic receptor (Homo sapiens, UniProt P07550); assay: Binding affinity to human adrenergic beta2 receptor
[9] = biological target: Muscarinic acetylcholine receptor M3 (Homo sapiens, UniProt P20309); assay: Binding affinity to human muscarinic M3 receptor
D(2) dopamine receptor = D(2) dopamine receptor (Homo sapiens, UniProt P14416); assay: Binding affinity to human dopamine D2 receptor
[10] = biological target: 5-hydroxytryptamine receptor 1B (Oryctolagus cuniculus) (UniProt P49144); assay: Antagonist activity at rabbit 5HT1B receptor assessed as inhibition of sumatriptan-induced saphenous vein contraction at 30 uM; assay type: functional, tissue-based; parameters: scale not given: the % may be the effect or the level left

Chain of 5-hydroxytryptamine receptor 1D (P28221 whole entry): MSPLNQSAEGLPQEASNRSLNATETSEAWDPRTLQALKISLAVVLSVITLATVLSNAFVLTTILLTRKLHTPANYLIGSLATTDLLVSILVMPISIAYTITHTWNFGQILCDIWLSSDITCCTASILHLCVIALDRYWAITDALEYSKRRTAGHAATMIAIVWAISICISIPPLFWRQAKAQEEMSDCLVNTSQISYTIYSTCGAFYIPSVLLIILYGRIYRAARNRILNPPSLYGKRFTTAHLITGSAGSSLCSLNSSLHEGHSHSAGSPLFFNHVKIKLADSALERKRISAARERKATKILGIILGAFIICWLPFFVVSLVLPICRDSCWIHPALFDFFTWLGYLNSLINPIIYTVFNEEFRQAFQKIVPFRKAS
Chain of 5-hydroxytryptamine receptor 1B (P28222 whole entry): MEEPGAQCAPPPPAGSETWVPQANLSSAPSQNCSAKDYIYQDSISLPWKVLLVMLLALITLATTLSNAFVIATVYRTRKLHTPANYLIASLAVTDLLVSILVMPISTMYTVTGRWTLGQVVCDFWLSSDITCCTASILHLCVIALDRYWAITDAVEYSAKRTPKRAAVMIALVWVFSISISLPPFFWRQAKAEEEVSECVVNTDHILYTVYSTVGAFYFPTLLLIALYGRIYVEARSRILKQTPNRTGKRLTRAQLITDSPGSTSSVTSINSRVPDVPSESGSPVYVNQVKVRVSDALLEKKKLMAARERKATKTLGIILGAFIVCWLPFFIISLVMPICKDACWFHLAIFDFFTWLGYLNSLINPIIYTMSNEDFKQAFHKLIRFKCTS
Chain of 5-hydroxytryptamine receptor 1B (Oryctolagus cuniculus) (P49144 whole entry): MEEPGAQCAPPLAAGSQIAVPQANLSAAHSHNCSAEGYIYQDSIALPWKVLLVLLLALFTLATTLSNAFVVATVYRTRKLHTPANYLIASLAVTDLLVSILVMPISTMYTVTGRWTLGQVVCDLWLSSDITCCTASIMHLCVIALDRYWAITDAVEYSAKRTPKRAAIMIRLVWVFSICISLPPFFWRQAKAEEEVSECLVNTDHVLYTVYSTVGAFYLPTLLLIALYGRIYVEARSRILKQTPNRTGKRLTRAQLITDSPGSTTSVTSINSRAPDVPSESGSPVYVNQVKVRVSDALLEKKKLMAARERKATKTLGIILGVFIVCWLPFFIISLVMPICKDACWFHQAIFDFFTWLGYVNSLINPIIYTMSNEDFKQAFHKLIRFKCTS
Chain of D(2) dopamine receptor (P14416 whole entry): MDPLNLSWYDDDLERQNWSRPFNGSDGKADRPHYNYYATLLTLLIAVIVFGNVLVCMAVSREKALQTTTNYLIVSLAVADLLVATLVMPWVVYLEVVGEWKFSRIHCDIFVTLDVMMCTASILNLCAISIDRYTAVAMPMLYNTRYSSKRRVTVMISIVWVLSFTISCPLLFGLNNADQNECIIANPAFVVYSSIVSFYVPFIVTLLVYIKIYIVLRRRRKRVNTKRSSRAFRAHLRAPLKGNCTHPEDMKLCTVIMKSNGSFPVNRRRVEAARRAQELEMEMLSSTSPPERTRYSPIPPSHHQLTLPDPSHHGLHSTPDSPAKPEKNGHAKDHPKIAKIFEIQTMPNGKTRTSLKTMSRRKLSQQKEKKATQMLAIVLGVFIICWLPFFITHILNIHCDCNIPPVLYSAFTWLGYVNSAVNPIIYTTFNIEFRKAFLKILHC
Chain of Beta-2 adrenergic receptor (P07550 whole entry): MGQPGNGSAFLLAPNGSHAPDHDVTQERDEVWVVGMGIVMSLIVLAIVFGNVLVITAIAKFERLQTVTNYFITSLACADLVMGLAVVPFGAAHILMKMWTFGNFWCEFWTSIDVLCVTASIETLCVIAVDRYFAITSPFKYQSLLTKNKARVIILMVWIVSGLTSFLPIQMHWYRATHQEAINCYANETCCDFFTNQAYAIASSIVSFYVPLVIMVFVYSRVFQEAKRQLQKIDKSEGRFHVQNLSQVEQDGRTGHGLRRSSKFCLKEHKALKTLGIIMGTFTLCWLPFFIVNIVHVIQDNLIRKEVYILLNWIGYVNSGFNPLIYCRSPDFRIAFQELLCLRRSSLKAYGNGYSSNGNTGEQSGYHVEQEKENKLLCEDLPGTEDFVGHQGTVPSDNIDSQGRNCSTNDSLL
Chain of Muscarinic acetylcholine receptor M3 (P20309 whole entry): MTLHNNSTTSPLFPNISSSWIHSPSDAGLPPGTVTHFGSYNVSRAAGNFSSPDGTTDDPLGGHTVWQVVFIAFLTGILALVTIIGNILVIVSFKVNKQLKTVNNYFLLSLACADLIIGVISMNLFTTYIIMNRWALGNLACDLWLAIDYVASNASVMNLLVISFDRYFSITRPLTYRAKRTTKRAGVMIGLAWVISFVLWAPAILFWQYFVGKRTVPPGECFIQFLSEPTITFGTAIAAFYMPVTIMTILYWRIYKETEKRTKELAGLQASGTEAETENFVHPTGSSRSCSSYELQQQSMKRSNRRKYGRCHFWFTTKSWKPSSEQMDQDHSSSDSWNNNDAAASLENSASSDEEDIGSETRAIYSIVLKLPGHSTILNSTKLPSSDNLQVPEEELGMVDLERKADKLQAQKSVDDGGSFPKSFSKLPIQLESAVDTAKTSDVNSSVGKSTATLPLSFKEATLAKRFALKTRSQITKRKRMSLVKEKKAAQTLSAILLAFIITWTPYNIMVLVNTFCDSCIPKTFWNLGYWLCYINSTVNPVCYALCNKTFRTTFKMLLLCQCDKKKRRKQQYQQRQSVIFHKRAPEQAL

Row | SMILES | Ki [1] [nM] | Ki [2] [nM] | Ki [3] [nM] | further results
1 | CN1CCC(c2c[nH]c3ccc(NC(=O)CCCCCCCCCCCCCC(=O)Nc4ccc5[nH]cc(C6CCN(C)CC6)c5c4)cc23)CC1 | 0.58 | 2.3 | > 10000 | 
2 | O=C(Nc1ccc2[nH]cc(C3CCN(CCCCCCCCCCN4CCC(c5c[nH]c6ccc(NC(=O)c7ccc(F)cc7)cc56)CC4)CC3)c2c1)c1ccc(F)cc1 | 38 | 13 | > 10000 | 
3 | NC(=O)c1ccc2[nH]cc(C3=CCC(NCCCCCCCNC4CC=C(c5c[nH]c6ccc(C(N)=O)cc56)CC4)CC3)c2c1 (configuration not stated) |  |  |  | IC50 [4]: 1.83 nM; IC50 [5]: 0.05 nM
4 | CN1CCC(c2c[nH]c3ccc(NC(=O)CCCCCCC(=O)Nc4ccc5[nH]cc(C6CCN(C)CC6)c5c4)cc23)CC1 | 1.3 | 0.9 | > 10000 | 
5 | CN1CCC(c2c[nH]c3ccc(N)cc23)CC1 | 353 | 39.6 | > 10000 | 
6 | O=C(Nc1ccc2[nH]cc(C3CCN(CCN4CCC(c5c[nH]c6ccc(NC(=O)c7ccc(F)cc7)cc56)CC4)CC3)c2c1)c1ccc(F)cc1 | > 10000 | 219 | > 10000 | 
7 | NC(=O)C(CN1CCC(c2c[nH]c3ccc(NC(=O)c4ccc(F)cc4)cc23)CC1)N1CCC(c2c[nH]c3ccc(NC(=O)c4ccc(F)cc4)cc23)CC1 (configuration not stated) | > 1000 | > 1000 | 48 | 
8 | O=C(Nc1ccc2[nH]cc(C3CCN(Cc4cccc(CN5CCC(c6c[nH]c7ccc(NC(=O)c8ccc(F)cc8)cc67)CC5)c4)CC3)c2c1)c1ccc(F)cc1 | 453 | 151 | > 1000 | 
9 | CN(C)CCCN1CCC(c2c[nH]c3ccc(NC(=O)c4ccc(F)cc4)cc23)CC1 | > 1000 | > 1000 | 124 | 
10 | O=C(Nc1ccc2[nH]cc(C3CCN(C/C=C/CN4CCC(c5c[nH]c6ccc(NC(=O)c7ccc(F)cc7)cc56)CC4)CC3)c2c1)c1ccc(F)cc1 | 103 | 24 | > 1000 | 
11 | CN1CCC(c2c[nH]c3ccc(NC(=O)CC(=O)Nc4ccc5[nH]cc(C6CCN(C)CC6)c5c4)cc23)CC1 | 16 | 3.4 | > 10000 | 
12 | O=C(Nc1ccc2[nH]cc(C3CCN(Cc4ccccc4)CC3)c2c1)c1ccc(F)cc1 | > 1000 | > 1000 | 32 | 
13 | O=C(Nc1ccc2[nH]cc(C3CCN(CCO)CC3)c2c1)c1ccc(F)cc1 | > 1000 | > 1000 | 9 | 
14 | O=C(Nc1ccc2[nH]cc(C3CCN(CCN4CCCCC4)CC3)c2c1)c1ccc(F)cc1 | > 1000 | > 1000 | > 1000 | 
15 | CN1CCC(c2c[nH]c3ccc(NC(=O)c4ccc(F)cc4)cc23)CC1 |  |  | 3 | 
16 | CN1CCC(c2c[nH]c3ccc(NC(=O)CCCCCCCCCC(=O)Nc4ccc5[nH]cc(C6CCN(C)CC6)c5c4)cc23)CC1 | 1.3 | 0.9 | > 10000 | 
17 | NCCc1c[nH]c2ccc(O)cc12 [SEROTONIN] |  |  | 35 | 

Row | SMILES | Ki [1] [nM] | Ki [2] [nM] | Ki [3] [nM] | further results
18 | CCCCCCCCN1CCC(c2c[nH]c3ccc(NC(=O)c4ccc(F)cc4)cc23)CC1 | > 1000 | > 1000 | > 10000 | 
19 | CNS(=O)(=O)Cc1ccc2[nH]cc(CCN(C)C)c2c1 |  |  | 234 | 
20 | O=C(Nc1ccc2[nH]cc(C3CCN(CC(N4CCC(c5c[nH]c6ccc(NC(=O)c7ccc(F)cc7)cc56)CC4)C(F)(F)F)CC3)c2c1)c1ccc(F)cc1 (configuration not stated) | > 1000 | > 1000 | 24 | 
21 | CN1CCC(c2c[nH]c3ccc(NC(=O)CCCCCCCCCCCC(=O)Nc4ccc5[nH]cc(C6CCN(C)CC6)c5c4)cc23)CC1 | 0.1 | 1.4 | > 10000 | 
22 | O=C(Nc1ccc2[nH]cc(C3CCN(CCCCCCCCCCCN4CCC(c5c[nH]c6ccc(NC(=O)c7ccc(F)cc7)cc56)CC4)CC3)c2c1)c1ccc(F)cc1 | 126 | 13 | > 10000 | 
23 | O=C(Nc1ccc2[nH]cc(C3CCN(CCCN4CCC(c5c[nH]c6ccc(NC(=O)c7ccc(F)cc7)cc56)CC4)CC3)c2c1)c1ccc(F)cc1 | > 10000 | 79 | > 10000 | 
24 | O=C(Nc1ccc2[nH]cc(C3CCN(CCOCCOCCOCCN4CCC(c5c[nH]c6ccc(NC(=O)c7ccc(F)cc7)cc56)CC4)CC3)c2c1)c1ccc(F)cc1 | 32 | 3.9 | 28 | 
25 | CN1CCC(c2c[nH]c3ccc(NC(=O)CCCC(=O)Nc4ccc5[nH]cc(C6CCN(C)CC6)c5c4)cc23)CC1 | 0.76 | 0.95 | > 10000 | 
26 | CN1CCC(c2c[nH]c3ccc(NC(=O)CCCCCCCCCCCCCCC(=O)Nc4ccc5[nH]cc(C6CCN(C)CC6)c5c4)cc23)CC1 | 0.81 | 11.3 | > 10000 | 
27 | O=C(Nc1ccc2[nH]cc(C3CCN(CCCCCCCCCCCCN4CCC(c5c[nH]c6ccc(NC(=O)c7ccc(F)cc7)cc56)CC4)CC3)c2c1)c1ccc(F)cc1 | > 10000 | 13 | > 10000 | 
28 | O=C(Nc1ccc2[nH]cc(C3CCN(CCCCCCCCCN4CCC(c5c[nH]c6ccc(NC(=O)c7ccc(F)cc7)cc56)CC4)CC3)c2c1)c1ccc(F)cc1 | 126 | 1 | > 10000 | 
29 | O=C(Nc1ccc2[nH]cc(C3CCN(CCCCCCN4CCC(c5c[nH]c6ccc(NC(=O)c7ccc(F)cc7)cc56)CC4)CC3)c2c1)c1ccc(F)cc1 | 100 | 0.6 | > 10000 | 
30 | O=C(Nc1ccc2[nH]cc(C3CCN(CCOCCOCCN4CCC(c5c[nH]c6ccc(NC(=O)c7ccc(F)cc7)cc56)CC4)CC3)c2c1)c1ccc(F)cc1 | 18 | 1.5 | 27 | 
31 | O=C(Nc1ccc2[nH]cc(C3CCN(CCCCCCCN4CCC(c5c[nH]c6ccc(NC(=O)c7ccc(F)cc7)cc56)CC4)CC3)c2c1)c1ccc(F)cc1 | 79 | 0.3 | > 10000 | IC50 [6]: 3200 nM; Activity [7]: inactive; IC50 [8]: > 10000 nM; IC50 [9]: > 50000 nM; IC50 (D(2) dopamine receptor): 700 nM
32 | CN1CCC(c2c[nH]c3ccc(NC(=O)CCCCCCCCCCCCC(=O)Nc4ccc5[nH]cc(C6CCN(C)CC6)c5c4)cc23)CC1 | 0.5 | 1.7 | > 10000 | Activity [7]: 24%; Activity [10]: 58%
33 | CN1CCC(c2c[nH]c3ccc(NC(=O)CCCCCCCCC(=O)Nc4ccc5[nH]cc(C6CCN(C)CC6)c5c4)cc23)CC1 | 0.79 | 0.95 | > 10000 | 
34 | O=C(O)CCCCCCCCCN1CCC(c2c[nH]c3ccc(NC(=O)c4ccc(F)cc4)cc23)CC1 | > 1000 | > 1000 | > 1000 | 
